An excerpt weighted towards active compounds, which were near 3.5% of everything screened.
Apaf1 inhib: human Apaf-1 inhibition | O14727 | reconstituted apoptosome caspase-3 activity, DEVD-Rh110 fluorescence | inhibition, % at 20 µM | 330,000 compounds, 0.71% hits | AID 489030; active means inhibition of at least 40% at 20 µM;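 further: plate controls were DMSO wells for no effect and DEVD-CHO caspase inhibitor wells for full effect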
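System: Apoptosome proteins | Medium: Hepes pH 7.5 with detergent and BSA | Also added: Cytochrome c trigger plus (Z-DEVD)2-Rh110 caspase-3 substrate | Incubation: 30 min compound preincubation, 50 min activation, room temperature | Detection: Rhodamine 110 fluorescence at Ex 480/Em 540 nm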
PAFAH1B3 FP inh: blocks human PAF acetylhydrolase 1B catalytic subunit 3 | AID 492972 | 340,000 compounds, 0.28% hits | recombinant PAFAH1B3, FP-rhodamine probe, fluorescence polarization | inhibition, % at 3.39 µM | Q15102;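 active means inhibition above the screen-wide average of all tested compounds plus 3 SD, cut at about 25% in these data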;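 further: 0% = enzyme with DMSO only and 100% = wells lacking PAFAH1B3 protein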
PAFAH2 FP inh: PAFAH2 (human) inhibition; recombinant PAFAH2, FP-rhodamine activity probe, fluorescence polarization; inhibition, % at 3.39 µM; Q99487; 340,000 compounds, 0.99% hits; AID 492956;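 active means inhibition above the mean over all tested compounds plus 3 SD, cut at about 30% in these data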;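 further: inhibitors block probe labeling of enzyme so polarization drops; 0% = enzyme with DMSO and 100% = wells lacking PAFAH2 protein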
pPAFAH inh: pPAFAH (human) enzyme inhibition | AID 463082 | inhibition, % at 3.39 µM | recombinant pPAFAH, FP-rhodamine probe fluorescence polarization | Q13093 | 330,000 compounds, 1.5% hits;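 active means inhibition above the mean inhibition across the screen plus 3 SD, cut at about 25% in these data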;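 further: inhibitors block binding of the rhodamine activity-based probe so polarization drops; 0% = enzyme with DMSO and 100% = wells lacking pPAFAH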
PAFAH1B2 FP inh: inhibitors of human PAFAH1B2; AID 492953; 340,000 compounds, 1.2% hits; recombinant PAFAH1B2, FP-rhodamine activity probe, fluorescence polarization; inhibition, % at 3.39 µM; P68402;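 active means inhibition above the mean of all tested compounds plus 3 SD, cut at about 24% in these data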;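 further: 0% = enzyme with DMSO and 100% = wells lacking PAFAH1B2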
PREPL inhibitor: human PREPL enzyme inhibition. 320,000 compounds, 0.68% hits. recombinant PREPL, fluorescence polarization activity-based probe. Q4J6C6. inhibition, % at 5.96 µM;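 further: 0% = enzyme with DMSO and 100% = wells lacking enzyme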
PREPL confirm: human PREPL inhibition, confirmation; shares compounds with PREPL inhibitor; recombinant PREPL, fluorescence polarization activity probe; inhibition, % at 5.96 µM; 2,000 compounds, 67% hits; AID 2803;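 further: 0% = protein with DMSO and 100% = wells lacking protein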
Starred values were filed as active, the others as inactive; nt = not tested or not shown. Unless noted, no stated cut-off is given here; in the data, active means inhibition above about 43%; inactive means the rest.

SMILES | Apaf1 inhib | PAFAH1B3 FP inh | PAFAH2 FP inh | pPAFAH inh | PAFAH1B2 FP inh | PREPL inhibitor | PREPL confirm
CC(C)C[C@@H](CN1CCC[C@@H]1CN1C(=O)C(=O)NC[C@@H]1Cc1ccccc1)N1C[C@H](Cc2ccc(O)cc2)N(CCc2ccccc2)C(=O)C1=O | nt | 4.9 | -2.5 | nt | 4.5 | nt | nt
C=CCOc1ccc(C=NNc2ccc(S(=O)(=O)Nc3ccccc3C(=O)O)cc2[N+](=O)[O-])cc1OC | -27.0 | 15.1 | 13.2 | 36.8* | 9.8 | 61.7* | 36.5
Cc1ccc(CNc2ccc(N3CCOCC3)cc2)cc1 | 0.6 | 12.8 | -0.5 | 9.0 | 8.7 | 44.1* | 33.9
O=C(Cc1cccc(C(F)(F)F)c1)Nc1ccccc1N1CCCC1 | 18.9 | -4.2 | -4.8 | 11.9 | 3.5 | 3.9 | nt
Cn1ccc2cc(-c3ccc4ncnc(NCc5cccs5)c4c3)ccc21 | 19.2 | 7.3 | -4.2 | 13.0 | 11.9 | 49.5* | 41.1
CCN1C(N(C)CCc2c[nH]c3ccccc23)=N[C@@H](c2cccc(C(F)(F)F)c2)C(C(=O)OC)=C1C | 54.9* | 9.1 | 0.9 | -2.3 | -3.9 | 55.8* | 41.5
O=C(O)c1ccccc1-c1ccc(/C=C/c2cc(C(F)(F)F)[nH]c(=O)n2)o1 | 12.9 | -4.3 | -6.9 | nt | -3.1 | nt | nt
Cc1ccc(C2CC(c3ccccc3C)n3nc(N)nc3N2)cc1 (centres undefined) | -3.4 | 5.8 | 1.6 | 2.0 | 1.1 | 46.7* | 48.3*
COc1cccc(-n2cnnc2SCC(=O)NC2CC2)c1 | 4.0 | 8.5 | 2.9 | -6.2 | -2.0 | 12.5 | nt
CCS(=O)(=O)C1=NSC2=NC(=O)/C(=C\c3ccc(OC(=O)c4ccco4)c(OC)c3)C(=N)N21 | 10.5 | 8.0 | 3.7 | 12.6 | 0.8 | 53.1* | 77.1*
CCOc1ccc(CCNC(=O)COC(=O)c2ccc(OC)c(OC)c2OC)cc1OCC | 3.2 | 2.1 | 20.4 | 3.0 | 1.6 | 4.7 | nt
O=S(=O)(c1ccc2ccccc2c1)N1CCOCC1 | 0.4 | 4.2 | 0.0 | 1.6 | 3.9 | 4.7 | nt
Cc1ccc(-n2nc(C(=O)NN)c(C)c(C#N)c2=O)cc1Cl | 18.6 | 14.0 | 1.4 | 5.5 | 6.3 | 65.8* | 34.5
COCCN(C(=O)CC1C(=O)NCCN1CC(c1ccccc1)c1ccccc1)C(C)C (centres undefined) | -10.1 | 5.0 | -6.6 | 4.4 | 3.1 | 9.1 | nt
COc1ccc(NC(=O)COc2ccc(/C=C/c3cc[n+](C)cc3)cc2OC)cc1 | 0.9 | 4.3 | 8.0 | -4.3 | 4.3 | 6.8 | nt
COc1ccc(N2CCN(C(=O)c3cn(C4CCCC4)c(=O)c4c3c3ccccc3n4C)CC2)cc1 | 26.5 | -0.9 | 9.0 | 12.5 | 4.0 | 62.5* | 61.2*
COc1ccc(C2CC(c3ccccc3C)n3nc(N)nc3N2)cc1 (centres undefined) | -1.6 | -0.7 | -2.4 | 0.5 | -0.5 | 51.4* | 48.2*
CCCC(CCC)=NNc1ccc(S(=O)(=O)Nc2ccccc2OC)cc1[N+](=O)[O-] | 27.2 | 5.0 | -2.2 | -1.1 | 1.1 | 1.3 | nt
c1cc2c(cc1CNc1ccc(N3CCOCC3)cc1)OCO2 | -0.8 | 7.9 | 3.7 | 14.1 | 8.1 | 57.5* | 34.4
O=C(Nc1cccc(C(F)(F)F)c1)c1cc[n+]([O-])cc1 | 10.8 | 11.1 | 0.8 | -2.3 | 4.2 | 16.8 | nt
C=CCn1c(N)c(C(=O)OCCC)c2nc3ccccc3nc21 | 5.5 | 18.9 | -7.4 | -0.3 | 6.1 | 5.4 | nt
Cc1cc(C)c(NC(=O)CN(C)CC(=O)N(C)CC(=O)Nc2c(Cl)cccc2Cl)c(C)c1 | 3.0 | 3.6 | 10.1 | 2.7 | 2.9 | 7.5 | nt
CC(C)(C)C(=O)/C=C(N)/C=C/c1ccccc1 | 10.8 | 5.2 | -0.2 | 5.3 | 6.9 | 11.5 | nt
O=C(O)c1ccccc1NS(=O)(=O)c1ccc(NN=Cc2ccccc2F)c([N+](=O)[O-])c1 | 8.7 | 8.3 | 7.0 | 51.1* | 15.4 | 55.1* | 55.7*
O=C(Nc1ccc(Cl)c(Cl)c1)C1C2C=CC3(O2)C1C(=O)N(CCN1CCCCC1)C3C(=O)NC1CCCCC1 (centres undefined) | 5.9 | 3.3 | 5.0 | 2.0 | 3.2 | 50.2* | 52.4*
COCCN(C(=S)Nc1cc(C)cc(C)c1)C(C)c1ccco1 (centres undefined) | -3.1 | 6.7 | 3.5 | 1.1 | 4.0 | -9.8 | nt
Cc1ccc(N(C)S(=O)(=O)c2csc(C(N)=O)c2)cc1C | -0.8 | -1.2 | 0.4 | 0.2 | 6.4 | 8.7 | nt

From PubChem
